This is a sample that favours compounds with a hit; in the whole collection about 4.6% have one here.
Arbovirus anti – antivirals against arbovirus infection, primary screen, cell-based, full library, 10K replicate subset. 0.37% of 200,000 active. AID 1251, 2008. inhibition, % at 10 µM. arbovirus infection cell-based antiviral screen; in the data active = inhibition above about 30%
NCF1 inh – p47phox/p22phox peptide binding inhibitors, primary screen, biochemical, uHTS, NADPH oxidase regulatory subunit. inhibition, % at 24.7 µM. Neutrophil cytosol factor 1 (Homo sapiens), P14598. fluorescence polarization, 2 h. 0.53% of 220,000 active;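 active = inhibition above about 30%, limit read from the data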;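 also: 0% = p47phox with labelled peptide and 100% = labelled peptide alone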
Target sequence (P14598 whole entry, looked up): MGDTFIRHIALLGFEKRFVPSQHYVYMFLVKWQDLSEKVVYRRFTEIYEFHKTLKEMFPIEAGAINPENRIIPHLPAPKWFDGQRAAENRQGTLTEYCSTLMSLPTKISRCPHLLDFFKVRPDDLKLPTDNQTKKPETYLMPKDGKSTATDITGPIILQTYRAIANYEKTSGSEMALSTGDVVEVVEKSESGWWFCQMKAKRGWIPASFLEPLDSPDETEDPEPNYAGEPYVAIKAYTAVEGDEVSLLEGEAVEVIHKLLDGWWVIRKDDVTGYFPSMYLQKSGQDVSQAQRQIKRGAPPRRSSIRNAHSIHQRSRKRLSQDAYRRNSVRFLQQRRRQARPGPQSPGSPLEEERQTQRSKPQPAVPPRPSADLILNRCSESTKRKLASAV
Biofilm kill mix – clotrimazole potentiators killing C. albicans biofilm, primary screen, 4-compound mixtures; C. albicans biofilm persisters + clotrimazole, fluorescence viability; primary screen in compound mixtures of four per well; inhibition, % at 7.6 µM; 0.02% of 120,000 active; AID 1242, 2008;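 active = inhibition above 30.3% in the primary screen of four-compound pools, then above 30% when the compound was retested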;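 also: compounds exposed to preformed 24 h biofilms for 48 h; 0% = untreated biofilm control and 100% = clotrimazole plus chlorhexidine kill blank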
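Probe or stimulus – Clotrimazole 50 µg/mL co-treatment · System – C. albicans biofilms · Schedule – 24 h biofilm formation, then 48 h compound exposure, 37 °C · Evaluation – percent inhibition of biofilm viability · Technique – 2-h Alamar Blue fluorescence, 535/590 nm excitation/emission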
Hck Nef HTS – inhibitors of Nef-activated human Hck kinase, primary screen, biochemical, Z-Lyte FRET, 384-well, Hck-YEEI; 0.68% of 220,000 active; Recombinant Hck-YEEI plus Nef, Z-Lyte FRET kinase assay; Tyrosine-protein kinase HCK (Homo sapiens), P08631; inhibition, % at 20 µM;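 active = Hck-Nef kinase inhibition above about 50%, limit read from the data; inactive = inhibition below that limit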;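 also: 0% = DMSO with Hck plus Nef and 100% = Hck alone without Nef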
WT yeast gro inh – growth inhibition of WT strain, primary screen, mitochondrial fusion inhibitor project, WT and mutant strains, chemical genetic. mitochondrial fusion phenotypic screen. inhibition, % at 10 µM. 2.1% of 190,000 active; in the data active = inhibition above about 58%; tested in S. cerevisiae
RAM inhibit – inhibitors of the yeast RAM network, primary screen, dse1pr::URA3 reporter, 5-FOA selection | AID 868, 2007 | 1.8% of 190,000 active | inhibition, % at 50 µM | S. cerevisiae dse1pr::URA3 reporter, 5-FOA growth OD615, 2 d; analog-sensitive cbk1-as2 kinase mutant strain;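 active = inhibition above a set limit, 3 SD over mean compound inhibition, cut at about 8.4% in these data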;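 also: 0% = DMSO-only wells with no growth and 100% = 10 µM 1-NA-PP1 full growth; inhibition rescues growth on 5-FOA so higher OD means more RAM inhibition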
Numbers without * were called inactive.

How did O=C(Cn1cnc2cc([N+](=O)[O-])ccc2c1=O)Nc1ccccc1-c1ccccc1 do in these assays?
NCF1 inh: -16; Biofilm kill mix: 6; Hck Nef HTS: 10

How did N#C/C(=C/c1cn(-c2ccccc2)nc1-c1cccc(OCc2ccccc2)c1)C(=O)NCCCn1ccnc1 do in these assays?
Arbovirus anti: -38; NCF1 inh: 9; Biofilm kill mix: 5; Hck Nef HTS: 1; WT yeast gro inh: 12; RAM inhibit: 8

Results for COc1ccccc1/C=C/C=N/n1c(-c2ccc(C)cc2)n[nH]c1=S ?
Arbovirus anti: -1; NCF1 inh: 3; Biofilm kill mix: 9; Hck Nef HTS: 1; WT yeast gro inh: 41; RAM inhibit: 2

Results for CC1CCCC(NC(=O)COC(=O)c2ccccc2[N+](=O)[O-])C1C (centres undefined) ?
Arbovirus anti: 3; NCF1 inh: 43*; Biofilm kill mix: 22; Hck Nef HTS: 3; WT yeast gro inh: 13; RAM inhibit: 2

What do the screens show for `O=C(CCN1CCCC1)c1cccs1`?
NCF1 inh: -8; Biofilm kill mix: 22; Hck Nef HTS: -4

How did Cc1ccc(C(=O)c2coc3cc([N+](=O)[O-])c(O)c([N+](=O)[O-])c23)cc1 do in these assays?
Arbovirus anti: 37*; NCF1 inh: 2; Biofilm kill mix: 11; Hck Nef HTS: 5; WT yeast gro inh: -27; RAM inhibit: 6

What do the screens show for `O=C(OCc1nc2ccccc2s1)C1CCN(S(=O)(=O)c2cccs2)CC1`?
Arbovirus anti: -1; NCF1 inh: -25; Hck Nef HTS: 1; WT yeast gro inh: 3; RAM inhibit: 9.9*

What do the screens show for `CC1CC1c1ccc(/C=C(\C#N)C(=O)Nc2cc(Cl)ccc2Cl)o1` (centres undefined)?
Arbovirus anti: -2; NCF1 inh: -84; Biofilm kill mix: 5; Hck Nef HTS: 0; WT yeast gro inh: -7; RAM inhibit: 8.7*

How did O=C1C=C(NC(=O)Nc2ccc(Cl)c(Cl)c2)CCC1 do in these assays?
Arbovirus anti: 15; NCF1 inh: -8; Biofilm kill mix: 7; Hck Nef HTS: 13; WT yeast gro inh: 80*; RAM inhibit: 3

How did C/C(CCc1ccc2c(c1)OCO2)=N\N=C1\NC(=O)CC(C(=O)Nc2ccc(Cl)cc2)S1 (centres undefined) do in these assays?
Arbovirus anti: 10; NCF1 inh: -13; Hck Nef HTS: 1; WT yeast gro inh: 73*; RAM inhibit: 3

What do the screens show for `O=C(CCN1C(=O)/C(=C/c2cccs2)SC1=S)NC1=NCCS1`?
Arbovirus anti: 5; NCF1 inh: -28; Biofilm kill mix: -1; Hck Nef HTS: 1; WT yeast gro inh: 72*; RAM inhibit: 5

What do the screens show for `CSc1nc(NCCOCCO)c2sc3nc(-c4ccco4)c4c(c3c2n1)CCC4`?
Arbovirus anti: 2; NCF1 inh: -36; Hck Nef HTS: 81*; WT yeast gro inh: 4; RAM inhibit: 2

Results for O=C(Nc1ccc(N2CCCCC2)cc1)C(Cl)c1ccccc1 (centres undefined) ?
Arbovirus anti: 7; NCF1 inh: -1; Biofilm kill mix: 13; Hck Nef HTS: 20; WT yeast gro inh: 11; RAM inhibit: 0

What do the screens show for `CCCc1cc(C(=O)Cc2ccc(C(=O)OCC)o2)c(O)cc1O`?
Arbovirus anti: 6; NCF1 inh: -30; Hck Nef HTS: 4; WT yeast gro inh: 10; RAM inhibit: 4

What do the screens show for `COc1ccc(Nc2ccnc3ccccc23)cc1`?
Arbovirus anti: 5; NCF1 inh: 9; Hck Nef HTS: 2; WT yeast gro inh: -1; RAM inhibit: 1

Results for O=C1CC(c2cccc(Cl)c2)CC(O)=C1C=Nc1cccc(Cl)c1 (centres undefined) ?
Arbovirus anti: -36; NCF1 inh: -141; Biofilm kill mix: 17; Hck Nef HTS: 2; WT yeast gro inh: 81*; RAM inhibit: 6

What do the screens show for `CCc1cc2c3c(c1)C1(C(=O)N3C(C)(C)C=C2C)C(C#N)=C(N)Oc2[nH]c(=O)[nH]c(=O)c21` (centres undefined)?
Arbovirus anti: -8; NCF1 inh: -11; Biofilm kill mix: 25; Hck Nef HTS: 29; WT yeast gro inh: 17; RAM inhibit: 2

How did COc1ccccc1NC(=S)NCCC(c1ccccc1)c1ccccc1 do in these assays?
Arbovirus anti: 14; NCF1 inh: -21; Biofilm kill mix: 10; Hck Nef HTS: 3; WT yeast gro inh: 71*; RAM inhibit: 9.8*

How did COc1ccc(/C=N/Nc2nnc(Cc3ccc(OC)c(OC)c3)c(=O)[nH]2)cc1 do in these assays?
Arbovirus anti: -3; NCF1 inh: 12; Biofilm kill mix: -10; Hck Nef HTS: -2; WT yeast gro inh: 6; RAM inhibit: 4

Results for COCC(=O)Nc1nc2n(n1)C(c1ccc(OC)cc1)CC(c1ccc(OC)cc1)N2 (centres undefined) ?
Arbovirus anti: 1; NCF1 inh: -7; Hck Nef HTS: 5; WT yeast gro inh: 6; RAM inhibit: 0

What do the screens show for `O=C(O)c1ccc(S(=O)(=O)Nc2ccc(O)c(Sc3nc4ccccc4s3)c2)cc1`?
Arbovirus anti: 3; NCF1 inh: -30; Biofilm kill mix: 22; Hck Nef HTS: 22; WT yeast gro inh: 5; RAM inhibit: 9.8*

Results for COc1ccccc1C1c2c(C)nn(-c3ccccc3)c2NC(=O)C1NC(=O)c1ccccc1 (centres undefined) ?
Arbovirus anti: -6; NCF1 inh: 2; Biofilm kill mix: 6; Hck Nef HTS: 2; WT yeast gro inh: -16; RAM inhibit: 1

Results for Cc1cc(=O)oc2c(CN3CCC(C)CC3)c(O)c(Cl)cc12 ?
Arbovirus anti: 11; NCF1 inh: -43; Hck Nef HTS: 118*; WT yeast gro inh: 0; RAM inhibit: 1

What do the screens show for `COc1ccccc1CNC(=O)C(C)NS(=O)(=O)c1ccc(Br)cc1` (centres undefined)?
Arbovirus anti: -1; NCF1 inh: -2; Biofilm kill mix: 9; Hck Nef HTS: 6; WT yeast gro inh: 5; RAM inhibit: 7

How did CCOc1ccc(N2C(=O)c3ccc(C(=O)OCc4c(C)noc4C)cc3C2=O)cc1 do in these assays?
Arbovirus anti: 2; NCF1 inh: -6; Hck Nef HTS: 2; WT yeast gro inh: 12; RAM inhibit: 3

What do the screens show for `Cc1cccc(CSCCNC(=O)COc2ccc(Cl)cc2)c1`?
Arbovirus anti: -4; NCF1 inh: -6; Biofilm kill mix: 21; Hck Nef HTS: 2; WT yeast gro inh: -13; RAM inhibit: 4

What do the screens show for `Cc1cccc(NC(=S)NC2CC3CCC(C2)N3Cc2ccco2)c1C` (centres undefined)?
Arbovirus anti: 8; NCF1 inh: -1; Hck Nef HTS: -2; WT yeast gro inh: 6; RAM inhibit: 2

How did NC(=O)c1ccc(NC(=O)COc2ccc([N+](=O)[O-])cc2Cl)cc1 do in these assays?
Arbovirus anti: 3; NCF1 inh: -3; Biofilm kill mix: 13; Hck Nef HTS: -2; WT yeast gro inh: 16; RAM inhibit: 6

Screens as filed in PubChem BioAssay.
